Experimental data: ChEMBL document CHEMBL4513216, “Probing the Open Global Health Chemical Diversity Library for Multistage-Active Starting Points for Next-Generation Antimalarials” (ACS Infect Dis, 2020)

Test: Toxicity liver stage against HepG2, at 10uM
Type: cell-based
Set-up: test concentration 10 uM, cell line HepG2-A16-CD81EGFP
Conditions: human, HepG2-A16-CD81EGFP cells; read-out: INHIBITION
Summary of the method: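 Uninfected HepG2-A16-CD81EGFP cells, 3 × 10^3 per well, 1536-well, plated on prespotted compound at 10 μM final, parasite-free screening media added to match infected plates; puromycin 10 μM positive, DMSO 0.5% negative; run in parallel with 48 h PbLuc assay at 37 °C, 5% CO2; viability by CellTiter-Glo luminescence, normalized to controls.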

Point of comparison: `Cn1c(C(N)=O)ccc1-c1ccccc1`, cytotoxicity at 10 µM 3.18%. Against it:
- O=C(COCC(F)(F)F)Nc1nncs1 — higher, 5.79%
- Cc1cccc(OC2CCN(C(=O)NCCn3ccnc3)CC2)c1C — lower, 0.856%
- CCCn1cnc2c1CN(S(=O)(=O)c1ccc(F)cc1)[C@H](C(=O)OC)C2 — lower, 1.2%
- O[C@H]1COCCN(Cc2cccc(C(F)(F)F)c2)C1 — lower, -1.8%
- Cc1ccc(CNC2(Cc3cc(CO)on3)COC2)o1 — lower, 0.305%
- CC(C)NC(=O)N[C@H]1C[C@@H](c2nc(-c3ccncc3)no2)N(C)C1 — lower, -2.8%
- CCN(CC)C(=O)CSc1nc2nc(C)ccc2o1 — higher, 5.73%
- CC(=O)N1N=C(c2ccco2)OC1C(=O)NCC(C)C (configuration not stated) — lower, -5.31%
- O=S1(=O)[C@@H](c2ccccc2)[C@H](CO)CN1c1ccccc1 — lower, -5.41%
- Cc1nn(-c2ncnc3[nH]cnc23)c2c1C(CC(C)C)CC(=O)N2 (configuration not stated) — higher, 11.2%
- Cc1cc(C)n(Cc2ccc(-c3noc(C(=O)NC[C@@H](C)O)n3)cc2)n1 — lower, -9.62%
- Cc1nn(-c2ncnc3[nH]cnc23)c2c1C(C(C)(C)C)CC(=O)N2 (configuration not stated) — higher, 5.08%
- CC(C)NC(=O)N1CCCC2(CCN(c3ccsc3)C2=O)C1 (configuration not stated) — lower, -0.42%
- COCCN1CCC2(CC1)COc1ccccc1S(=O)(=O)N(C)C2 — lower, -1.28%
- COc1cc(N2CC[C@@H]3O[C@@H](C(=O)NC(C)C)C[C@@H]32)ncn1 — higher, 7.66%
- CN(C)Cc1cn2c(n1)CN(C1CCOC1)CC2 (configuration not stated) — higher, 6.43%
- O=c1ccc(-c2cccs2)nn1CN1CCN(C2CCS(=O)(=O)C2)CC1 (configuration not stated) — higher, 9.99%
- CCc1ccc(NC(=O)CC2Cn3ncnc3NC2=O)cc1 (configuration not stated) — higher, 6.47%
- CN(C)CC1CSCCCN1C(=O)c1ccc(=O)[nH]c1 (configuration not stated) — lower, 2.76%
- CC(C)N1CCn2c(nc3cc(C(N)=O)ccc32)C1 — lower, -11.3%
- Cc1noc([C@@]23CCO[C@@H]2CCN(C(=O)c2sccc2C)C3)n1 — lower, -8.23%
- O=c1cc(Cn2ccnc2)nc2n1CCCN(Cc1ccsc1)C2 — lower, -0.808%
- CCCNC(=O)c1nn(CC)cc1NC(=O)c1c(C)nn(C)c1C — lower, -7.95%
- Cc1nc(C)c(C(=O)N2CCc3nnc(C4CCCCN4C)n3CC2)o1 (configuration not stated) — lower, 1.9%
- Cc1cccn2c(NC(C)(C)C)c(C3CCN(C(=O)C4CC4)CC3)nc12 — higher, 3.53%
- O=C(NCC1CCOCC1)c1cc(-c2cccnc2)c2cnccc2n1 — higher, 13.2%
- CC(=O)NCc1cncc(C2CCCN2C2CCOCC2)n1 (configuration not stated) — lower, 2.15%
- O=C(c1cncs1)N1CCOC(c2cc(CCO)[nH]n2)C1 (configuration not stated) — lower, -0.49%
- Cc1ncc(CN2CCC(O)(c3ccccc3F)CC2)cn1 — lower, 0.46%
- CCN(CC)S(=O)(=O)c1cc2c3c(c1)c(C)cc(=O)n3CC2 — higher, 5.45%
- Cc1cc(N2CCC(c3n[nH]c4nccnc34)C2)ncn1 (configuration not stated) — lower, -22.7%
- NC(=O)CN1CCOCC(Cc2ccccc2)C1 (configuration not stated) — lower, 0.579%
- Cc1nc(C2CCN(C(=O)c3cnc(N(C)C)nc3)CC2)c2sccn12 — lower, -4.5%
- Clc1ccc(C(CNCc2cccnc2)n2cccn2)cc1 (configuration not stated) — lower, -5.07%
- O=C(NCCc1nncn1C1CC1)C1SCCc2ccccc21 (configuration not stated) — lower, 2.48%
- CCc1noc(CN(C)C2CCN(c3sccc3C#N)C2=O)n1 (configuration not stated) — higher, 7.73%
- Cn1cc(CCC(=O)NC(c2ccc(F)cc2)C(F)(F)F)cn1 (configuration not stated) — lower, 1.68%
- Cc1cc(CNC(=O)Nc2ccc(C(=O)NC3CC3)cc2)no1 — lower, -0.396%
- CCOC(=O)c1ccc(CNC(=O)c2ccon2)o1 — higher, 8.64%
- O=C(Nc1ccc2c(ccn2CCN2CCOCC2)c1)c1ccccn1 — lower, 0.425%
- O=C(Nc1ccccn1)c1nc(N2CCCC2)ncc1Cl — lower, -8.77%
- COc1ccc(NC(=O)Cc2c(C)nc3c(c2C)c(=O)[nH]n3C)cn1 — higher, 7.32%
- Cc1cc(S(=O)(=O)Nc2cccc(I)c2)sc1C(=O)O — higher, 3.76%
- CC(=O)c1cccc(NS(=O)(=O)c2cc(C)c(C(=O)O)s2)c1 — lower, 0.178%
- Cn1cc(Br)c(=O)c(NS(=O)(=O)c2ccc(Cl)cc2)c1 — lower, -5.28%
- CCNC(=O)CCCC(=O)N1CCc2cc(Cl)cc(Cl)c2C1 — lower, -15.1%
- Cc1ccsc1C(=O)Nc1cnn(CC(=O)NC2CCCC2)c1 — lower, -1.65%
- Cc1nccn1-c1cc(CNC(=O)CCNC(=O)OC(C)(C)C)ccn1 — lower, -1.7%
- COc1ccccc1C1(CNc2ccc(C(=O)N(C)C)cn2)CC1 — lower, -10.5%
- CS(=O)(=O)CCCNC(=O)NC1CC(c2cccc(Cl)c2)C1 (configuration not stated) — lower, -3.17%
- Cc1ccc(F)c(NCC(C)(C)S(C)(=O)=O)c1 — lower, -7.6%
- CN(CCc1nccs1)C(=O)CC1(O)CCCCC1 — lower, -6.16%
- NC(=O)NC(=O)CCn1ccc(-c2ccsc2)n1 — higher, 8.56%
- Cc1ccc(-n2nnnc2C2(NCc3ccco3)CCCC2)cc1 — higher, 7.55%
- COC(=O)CCC(=O)Nc1ccc(Br)c(C)n1 — higher, 7.07%
- CC(C)OCCN(C)CC(c1cccs1)N1CCOCC1 (configuration not stated) — lower, -4.34%
- c1cnn(C2CN(c3ncnc4[nH]ccc34)C2)c1 — lower, 1.87%
- CC(C)c1nc(CNc2ccc(CCO)cc2)cs1 — higher, 20.1%
- Cn1ccnc(Sc2ccccc2)c1=O — lower, 0.483%
- CN(Cc1ccco1)Cc1ccccc1CNC(=O)c1ccncc1 — lower, -9.87%
- Cc1c(I)cccc1C(=O)NCC1(CO)CC1 — lower, -4.11%
- CCN1CCN(c2ccc(F)cc2C(C)NCc2ccncc2)CC1 (configuration not stated) — lower, -1.4%
- CC(C(=O)NCc1ccnc(Oc2ccc(F)cc2)c1)n1cncn1 (configuration not stated) — lower, -3.63%
- COc1ccc(S(=O)(=O)N2C[C@@H]3CN(C)CCO[C@@H]3C2)cc1 — lower, 1.82%
- COc1ccc([C@@H]2CN(c3cc(OC)nc(N)n3)C[C@H]2N(C)C)cc1 — higher, 15%
- CC(=O)Nc1ccc2nc(CN(C)Cc3noc(C)n3)ccc2c1 — higher, 3.47%
- Cc1nc(C)c(C)c(N2CCC3(CCN(C)C3)C2)n1 (configuration not stated) — lower, -4.88%
- Cc1ccc(Cl)c(CN2CCN(C)C(C(=O)O)C2)c1F (configuration not stated) — lower, -0.0679%
- CNC(=O)C(C)(C)N(C)C(=O)c1cc(COc2ccccc2OC)[nH]n1 — lower, -5.12%
- CCc1cc(-c2nccn2-c2ccccc2CN2CCOCC2)on1 — lower, -7.91%
- CC(C)c1cc(C(=O)N[C@H]2CN(C3CCOCC3)C[C@@H]2C2CC2)no1 — higher, 6.31%
- CN(C)CCCNC(=O)C(c1cccc(F)c1)N(C)C (configuration not stated) — lower, -4.58%
- COC(=O)C1CCCN1C(=O)c1cc(CC(C)C)no1 (configuration not stated) — higher, 14%
- O=C1CN(CCCNS(=O)(=O)c2cccc(C(=O)NC3CC3)c2)CCN1 — lower, -3.45%
- O=C(O)CC1COCCN1Cc1ccccc1-c1ccccc1 (configuration not stated) — higher, 12.9%
- COC(=O)[C@@H]1C[C@H](NC(=O)Cn2c(=O)cc(C)c3ccccc32)CN1C — lower, -3.44%
- CCc1noc(CN(C)Cc2cc3ccc(Cl)cc3[nH]c2=O)n1 — higher, 4.92%
- COc1c(F)cc(-c2cn(CCn3c(C)cc(C)nc3=O)nn2)cc1Cl — lower, -1.72%
- CCN(Cc1nccn1C)C(=O)c1ccc(NCc2cnn(C)c2)nc1 — lower, 0.82%
- O=C(CCCN1CCOCC1)N1CCCC(CO)(CC2CC2)C1 (configuration not stated) — lower, -1.5%
- Cc1cc(CN2CCOCS2(=O)=O)ccc1F — lower, -8.02%
- CCCc1noc(CN2CCN(c3nccs3)CC2)n1 — lower, -3.43%
- CC(Cn1cccn1)NC(=O)Nc1ccccn1 (configuration not stated) — lower, 1.32%
- CNc1nc(CNC(=O)Nc2ccc(SC)c(F)c2)cs1 — lower, -5.75%
- Cc1ccc(-c2nc(C(=O)N3CCN(C(=O)N(C)C)CC3)cs2)c(C)c1 — lower, -7.98%
- Cc1cc(CNc2cc(Cl)ccc2C)no1 — lower, -7.01%
- CC(=O)NC1CCCN(Cc2ccn(C)c(=O)c2)C1 (configuration not stated) — lower, 2.34%
- CCN(CC)c1ccc(C(=O)N2CCCC2Cn2cc(C)cn2)cn1 (configuration not stated) — lower, -17.2%
- CCc1nccn1C1CCCN(C(=O)c2csc(C3CC3)n2)C1 (configuration not stated) — lower, -9.39%
- CN(C)c1ncccc1CNS(=O)(=O)c1ccccc1Cl — lower, -15.3%
- Cc1cnn(CC2CCCCN2C(=O)c2ccc(N(C)C)nc2)c1 (configuration not stated) — lower, -13.2%
- Cc1nn(C)c(C)c1C1CCCN1C(=O)c1ccnc(N(C)C)c1 (configuration not stated) — lower, -5.42%
- CCc1nc(CN2CCCN(C(=O)c3cncnc3C)CC2)cs1 — lower, -7.95%
- CCOCCCn1c(NC(=O)c2cnn(C)c2)nc2ccccc21 — lower, -12.1%
- Cc1ccc(S(=O)(=O)NC(=O)c2cccc(OCC(N)=O)c2)s1 — lower, -9.55%
- Cc1noc([C@@H](C)NCc2ccc(F)cc2)c1C(=O)O — lower, -5.57%
- CN(C)S(=O)(=O)N1C[C@@H](Oc2ccccn2)[C@H]2OCCC[C@H]21 — lower, 1.16%
- O=C1CC(c2ccncc2)C2(CCN(CC3CC3)CC2)N1 (configuration not stated) — higher, 11.3%
- CNC(=O)C1(CCCc2ccncc2)CCN1 (configuration not stated) — lower, -9.08%
- Cc1ccc(CN2CCc3ncnc(-c4ccncc4)c3CC2)o1 — lower, -1.19%
- c1cc(CN2CCC3(CC2)CC(N2CCCC2)CO3)co1 (configuration not stated) — lower, 2.38%
- c1coc(CN2CCCn3c(CN4CCOCC4)nnc3C2)c1 — higher, 4.86%
- Cc1nc(CN2C(=O)COC3(CCN(Cc4ccco4)CC3)C2C)cs1 (configuration not stated) — lower, -13.5%
- CC1c2ncc(CNC(=O)C3CC3)n2CCN1Cc1nccs1 (configuration not stated) — lower, -5.43%
- Cc1ccsc1CN1C[C@@H]2COC[C@]2(COCC(=O)N(C)C)C1 — lower, -4.55%
- CNC(=O)C1(CCCc2ccncc2)CCCCN1 (configuration not stated) — lower, -37.5%
- c1ccc(Cn2cc3c(n2)C(CNCc2ccco2)OCC3)nc1 (configuration not stated) — lower, -7.85%
- CN(C)C[C@H]1OC[C@@H]2CCN(C(=O)c3ccco3)C[C@@H]21 — higher, 4.84%
- Cc1ccnc(N2C[C@H]3CC[C@@H](C2)N(CC2CCC2)C3=O)n1 — higher, 11.4%
- CN1CC2(CCC(C(=O)O)CC2)Oc2ccccc2C1=O (configuration not stated) — lower, 2%
- CCCSCC(=O)N1C[C@@H]2CC[C@H]1CN(c1ncccn1)C2 — higher, 4.42%
